Each structure is given as a SMILES string. Converted amounts (≈) assume the structure as drawn.

One assay concerns Aspergillus fumigatus. Description: Tested in vitro for minimum inhibitory concentration against Aspergillus fumigatus. Type of assay: functional. The essentials:
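Tube dilution in Sabouraud's dextrose broth (pH 6.5). Compounds were dissolved in DMSO and serially diluted in medium. The inoculum was harvested by spatula from Kimmig agar cultures grown 21 days at 30 °C. Tubes were read after 72 h at 30 °C. MIC was the lowest concentration with no macroscopically detectable growth.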

For assay [1], the system named is Candida albicans. Description: Tested in vitro for minimum inhibitory concentration against candida albicans 124. Type of assay: functional. The essentials: (§1)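 Yeast broth dilution in malt extract broth (pH 4.8) in glass tubes, with compounds in DMSO serially diluted in medium. Blastospores came from cultures shaken about 30 h at 37 °C in yeast nitrogen base. Growth was read after 48 h at 30 °C. MIC was the lowest concentration without macroscopically visible growth.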

For the next assay, the system named is Candida parapsilosis. The experiment in a line: Tested in vitro for minimum inhibitory concentration against candida parapsilosis 39. The note with it: Lodderomyces parapsilosis. The class given is functional. In outline:
as §1

The subject of the next assay is Microsporum canis. The experiment in a line: Tested in vitro for minimum inhibitory concentration against microsporum canis. The class given is functional. The essentials: (§2)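 Serial dilutions were made from DMSO solutions into Sabouraud's dextrose broth (pH 6.5) in glass tubes. Inoculum was taken by spatula from Kimmig agar cultures grown 21 days at 30 °C. Incubation was 7 days at 30 °C. MIC was the lowest concentration at which growth was macroscopically undetectable.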

The test system of the next assay is Sporothrix schenckii. The experiment in a line: Tested in vitro for minimum inhibitory concentration against sporothrix schenck ii. Type of assay: functional. In outline: as §2
For assay [2], the system named is Candida albicans. Description: Tested in vitro for minimum inhibitory concentration against candida albicans 9. The class given is functional. The essentials:
as §1

For assay [3], the system named is Trichophyton mentagrophytes. The experiment in a line: Tested in vitro for minimum inhibitory concentration against Trichophyton mentagrophytes.

In general, MIC refers to the lowest concentration found to suppress growth. In the case of `C=C(C#CC(C)(C)C)CN(C)Cc1cccc2ccccc12`, the MIC is 50 µg/mL (≈ 172 µM) in the assay on Aspergillus fumigatus; over 200 µg/mL against Candida albicans [1]; 6.25 µg/mL (≈ 21.4 µM) with Candida parapsilosis; 0.5 µg/mL (≈ 1.72 µM) in the assay on Microsporum canis; 1.56 µg/mL (≈ 5.35 µM) in the assay with Sporothrix schenckii; over 200 µg/mL against Candida albicans [2]. For the same compound, 0.05 µg/mL (≈ 0.172 µM) was the least that counted as inhibitory in assay [3] (MIC).
For `CC(C#CC(C)(C)C)CN(C)Cc1cccc2ccccc12` (configuration not stated), the MIC in the assay on Aspergillus fumigatus is over 200 µg/mL; in the assay on Candida albicans [1] it was over 200 µg/mL; in the assay with Candida parapsilosis, 200 µg/mL (≈ 682 µM); in the assay with Microsporum canis, 0.8 µg/mL (≈ 2.73 µM); with Sporothrix schenckii, 12.5 µg/mL (≈ 42.6 µM); against Candida albicans [2] it was over 200 µg/mL. For the same compound, in assay [3], the MIC was 0.8 µg/mL (≈ 2.73 µM).
As for `CCC(C)(C)C#CCCN(C)Cc1cccc2ccccc12`, the MIC with Aspergillus fumigatus is 0.1 µg/mL (≈ 0.341 µM); with Candida albicans [1] it was 50 µg/mL (≈ 170 µM); in the assay with Candida parapsilosis, 1.56 µg/mL (≈ 5.32 µM); in the assay with Microsporum canis it was 0.01 µg/mL (≈ 0.0341 µM); against Sporothrix schenckii, 3.13 µg/mL (≈ 10.7 µM); in the assay on Candida albicans [2], 12.5 µg/mL (≈ 42.6 µM). This compound also returned an MIC in assay [3] of 0.006 µg/mL (≈ 0.0204 µM).
For the compound `CN(CCC#CC(C)(C)C)Cc1cccc2ccccc12`, the MIC in the assay on Aspergillus fumigatus was found to be 0.1 µg/mL (≈ 0.358 µM); in the assay with Candida albicans [1], 50 µg/mL (≈ 179 µM); in the assay on Candida parapsilosis it was 1.56 µg/mL (≈ 5.58 µM); in the assay with Microsporum canis it was 0.01 µg/mL (≈ 0.0358 µM); against Sporothrix schenckii it was 3.13 µg/mL (≈ 11.2 µM); in the assay with Candida albicans [2] it was 50 µg/mL (≈ 179 µM). This compound returned an MIC in assay [3] of 0.006 µg/mL (≈ 0.0215 µM).
`CCCC(C)(C)C#CCCN(C)Cc1cccc2ccccc12`: the MIC in the assay on Aspergillus fumigatus amounted to 0.05 µg/mL (≈ 0.163 µM); against Candida albicans [1] it was 25 µg/mL (≈ 81.3 µM); with Candida parapsilosis, 0.4 µg/mL (≈ 1.3 µM); against Microsporum canis, 0.003 µg/mL (≈ 0.00976 µM); in the assay with Sporothrix schenckii, 1.56 µg/mL (≈ 5.07 µM); with Candida albicans [2], 12.5 µg/mL (≈ 40.7 µM). The compound further registered an MIC in assay [3] of 0.003 µg/mL (≈ 0.00976 µM).
Turning to `CC(C)(C)C#CCCOCc1cccc2ccccc12`, the MIC with Aspergillus fumigatus was 1.56 µg/mL (≈ 5.86 µM); in the assay with Candida albicans [1] it was over 200 µg/mL; with Candida parapsilosis, over 200 µg/mL; against Microsporum canis it was 0.4 µg/mL (≈ 1.5 µM); with Sporothrix schenckii, over 200 µg/mL; against Candida albicans [2], 200 µg/mL (≈ 751 µM). The compound further returned an MIC in assay [3] of 0.4 µg/mL (≈ 1.5 µM).
In the case of `CN(CCC#CC(C)(C)C)CCc1cccc2ccccc12`, the MIC with Aspergillus fumigatus turned out to be 50 µg/mL (≈ 170 µM); in the assay with Candida albicans [1] it was 200 µg/mL (≈ 682 µM); with Candida parapsilosis, 100 µg/mL (≈ 341 µM); against Microsporum canis, 3.13 µg/mL (≈ 10.7 µM); in the assay with Sporothrix schenckii, 12.5 µg/mL (≈ 42.6 µM); with Candida albicans [2] it was 100 µg/mL (≈ 341 µM). For the same compound, in assay [3], the lowest concentration to inhibit growth (MIC) was 0.8 µg/mL (≈ 2.73 µM).
As to `CN(CCCCC#CC(C)(C)C)Cc1cccc2ccccc12`, the MIC with Aspergillus fumigatus is over 200 µg/mL; against Candida albicans [1] it was over 200 µg/mL; against Candida parapsilosis, over 200 µg/mL; against Microsporum canis it was 25 µg/mL (≈ 81.3 µM); with Sporothrix schenckii it was over 200 µg/mL; against Candida albicans [2] it was 200 µg/mL (≈ 650 µM). The same compound gave an MIC in assay [3] of 12.5 µg/mL (≈ 40.7 µM).
As for `CN(CCC#CC(C)(C)c1ccccc1)Cc1cccc2ccccc12`, the MIC in the assay on Aspergillus fumigatus turned out to be 0.2 µg/mL (≈ 0.586 µM); against Candida albicans [1], 12.5 µg/mL (≈ 36.6 µM); in the assay on Candida parapsilosis, 0.4 µg/mL (≈ 1.17 µM); with Microsporum canis, 0.006 µg/mL (≈ 0.0176 µM); against Sporothrix schenckii it was 3.13 µg/mL (≈ 9.17 µM); against Candida albicans [2] it was 6.25 µg/mL (≈ 18.3 µM). The compound also registered an MIC in assay [3] of 0.01 µg/mL (≈ 0.0293 µM).
For `CCN(Cc1cccc2ccccc12)C(=O)OCCC#CC(C)(C)C`, the MIC was over 200 µg/mL with Aspergillus fumigatus; over 200 µg/mL in the assay with Candida albicans [1]; 25 µg/mL (≈ 74.1 µM) in the assay with Candida parapsilosis; 100 µg/mL (≈ 296 µM) in the assay with Microsporum canis; over 200 µg/mL with Sporothrix schenckii; over 200 µg/mL in the assay on Candida albicans [2]. Further, the MIC in assay [3] is 100 µg/mL (≈ 296 µM).
In the case of `CC(CC#CC(C)(C)C)N(C)Cc1cccc2ccccc12` (configuration not stated), the MIC with Aspergillus fumigatus is over 200 µg/mL; with Candida albicans [1] it was over 200 µg/mL; against Candida parapsilosis, 100 µg/mL (≈ 341 µM); against Microsporum canis, 1.56 µg/mL (≈ 5.32 µM); in the assay on Sporothrix schenckii it was over 200 µg/mL; against Candida albicans [2], 200 µg/mL (≈ 682 µM). This compound had an MIC in assay [3] of 1.56 µg/mL (≈ 5.32 µM).
Consider `CCN(CCC#CC(C)(C)C)Cc1cccc2ccccc12`, for which the MIC against Aspergillus fumigatus came out at 0.2 µg/mL (≈ 0.682 µM); in the assay on Candida albicans [1], 200 µg/mL (≈ 682 µM); in the assay on Candida parapsilosis, 3.13 µg/mL (≈ 10.7 µM); in the assay on Microsporum canis, 0.02 µg/mL (≈ 0.0682 µM); in the assay on Sporothrix schenckii, 12.5 µg/mL (≈ 42.6 µM); against Candida albicans [2], 50 µg/mL (≈ 170 µM). Also, the MIC in assay [3] amounted to 0.05 µg/mL (≈ 0.17 µM).
Take `CN(CC#CC(C)(C)C)Cc1cccc2ccccc12`: the MIC in the assay on Aspergillus fumigatus was over 200 µg/mL; against Candida albicans [1], over 200 µg/mL; in the assay on Candida parapsilosis, over 200 µg/mL; against Microsporum canis it was 25 µg/mL (≈ 94.2 µM); against Sporothrix schenckii, over 200 µg/mL; with Candida albicans [2], 200 µg/mL (≈ 754 µM). This compound registered an MIC in assay [3] of 12.5 µg/mL (≈ 47.1 µM).
For `CN(CC#CC(C)(C)C)CCc1cccc2ccccc12`, the MIC with Aspergillus fumigatus was over 50 µg/mL; against Candida albicans [1] it was 100 µg/mL (≈ 358 µM); against Candida parapsilosis, 50 µg/mL (≈ 179 µM); with Microsporum canis it was 1.56 µg/mL (≈ 5.58 µM); in the assay on Sporothrix schenckii, 6.25 µg/mL (≈ 22.4 µM); in the assay on Candida albicans [2], 50 µg/mL (≈ 179 µM). The same compound registered an MIC in assay [3] of 1.56 µg/mL (≈ 5.58 µM).
Turning to `CN(CCCC#CC(C)(C)C)Cc1cccc2ccccc12`, the MIC against Aspergillus fumigatus was 50 µg/mL (≈ 170 µM); with Candida albicans [1], 200 µg/mL (≈ 682 µM); with Candida parapsilosis it was 0.8 µg/mL (≈ 2.73 µM); against Microsporum canis, 0.2 µg/mL (≈ 0.682 µM); in the assay on Sporothrix schenckii, 1.56 µg/mL (≈ 5.32 µM); with Candida albicans [2] it was over 200 µg/mL. Moreover, the MIC in assay [3] turned out to be 0.05 µg/mL (≈ 0.17 µM).
Regarding `CN(C/C=C/C#CC(C)(C)C)Cc1cccc2ccccc12` [TERBINAFINE], the MIC amounted to 0.8 µg/mL (≈ 2.75 µM) against Aspergillus fumigatus; 25 µg/mL (≈ 85.8 µM) against Candida albicans [1]; 0.8 µg/mL (≈ 2.75 µM) in the assay with Candida parapsilosis; 0.006 µg/mL (≈ 0.0206 µM) against Microsporum canis; 0.4 µg/mL (≈ 1.37 µM) against Sporothrix schenckii; 6.25 µg/mL (≈ 21.4 µM) in the assay on Candida albicans [2]. Moreover, the lowest concentration to inhibit growth in assay [3] (MIC) was 0.003 µg/mL (≈ 0.0103 µM).
